{
  "source": "ChEMBL document CHEMBL4373640",
  "about": "“Synthesis and antitumor activity of aza-brazilan derivatives containing imidazolium salt pharmacophores” (Medchemcomm, 2019)",
  "key": {"[1]": {"test": "Induction of apoptosis in human SMMC-7221 cells assessed as late apoptotic cells at 0.5 uM after 48 hrs by AnnexinV-FITC/propidium iodide staining based FACSCalibur flow cytometry analysis (reference value: 7.7 %)", "format": "functional"}, "[2]": {"test": "Cell cycle arrest in human SMMC-7221 cells assessed as accumulation at S phase at 2 uM after 24 hrs by propidium iodide/RNase A staining based FACSCalibur flow cytometry analysis (reference value: 14.733 +/- 1.29 %)", "format": "functional"}, "[3]": {"test": "Cell cycle arrest in human SMMC-7221 cells assessed as accumulation at sub-G1 phase at 1 uM after 24 hrs by propidium iodide/RNase A staining based FACSCalibur flow cytometry analysis (reference value: 4.03 +/- 0.47 %)", "format": "functional"}, "[4]": {"test": "Induction of apoptosis in human SMMC-7221 cells assessed as viable cells at 2 uM after 48 hrs by AnnexinV-FITC/propidium iodide staining based FACSCalibur flow cytometry analysis (reference value: 89.8 %)", "format": "functional", "details": "SMMC-7221, 48 h, read-out: Activity"}, "A549": {"tested_on": "A549", "test": "Cytotoxicity against human A549 cells assessed as reduction in cell viability after 48 hrs by MTS assay", "format": "functional, cell-based", "details": "A549, 48 h", "how_it_was_run": "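Cells (5 × 10^3 per well) were plated 12 h before treatment, then exposed continuously to compound for 48 h. MTS was added, with 1–4 h incubation at 37 °C and OD read at 490 nm. IC50 is the concentration cutting OD by 50% versus untreated cells, taken from dose–response curves. Values are the mean of three independent determinations.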"}, "[5]": {"test": "Induction of apoptosis in human SMMC-7221 cells assessed as early apoptotic cells at 2 uM after 48 hrs by AnnexinV-FITC/propidium iodide staining based FACSCalibur flow cytometry analysis (reference value: 0.106 %)", "format": "functional"}, "[6]": {"test": "Cell cycle arrest in human SMMC-7221 cells assessed as accumulation at G0/G1 phase at 1 uM after 24 hrs by propidium iodide/RNase A staining based FACSCalibur flow cytometry analysis (reference value: 72.17 +/- 1.0 %)", "format": "functional"}, "[7]": {"test": "Cell cycle arrest in human SMMC-7221 cells assessed as accumulation at S phase at 1 uM after 24 hrs by propidium iodide/RNase A staining based FACSCalibur flow cytometry analysis (reference value: 14.733 +/- 1.29 %)", "format": "functional"}, "[8]": {"test": "Induction of apoptosis in human SMMC-7221 cells assessed as late apoptotic cells at 1 uM after 48 hrs by AnnexinV-FITC/propidium iodide staining based FACSCalibur flow cytometry analysis (reference value: 7.7 %)", "format": "functional"}},
  "data": [
    {"smiles": "COc1cccc2c1N(CCCn1c[n+](Cc3ccc(C)cc3)c3cc(C)c(C)cc31)C[C@@H]1Cc3ccc(Br)cc3[C@H]21.[Br-]", "values": [
      {"measurement": "Activity", "setting": "[1]", "value": 8.66, "unit": "%"},
      {"measurement": "Activity", "setting": "[2]", "value": 9.27, "unit": "%"},
      {"measurement": "Activity", "setting": "[3]", "value": 1.32, "unit": "%"},
      {"measurement": "viability at 2 µM", "setting": "[4]", "value": 77.7, "unit": "%"},
      {"measurement": "IC50", "setting": "A549", "value": 1300, "unit": "nM"},
      {"measurement": "Activity", "setting": "[5]", "value": 0.216, "unit": "%"},
      {"measurement": "Activity", "setting": "[6]", "value": 80.32, "unit": "%"},
      {"measurement": "Activity", "setting": "[7]", "value": 10.18, "unit": "%"},
      {"measurement": "Activity", "setting": "[8]", "value": 14.6, "unit": "%"}
    ]}
  ]
}
